Legend:
[1] = biological target: Cholinesterase (Homo sapiens) (UniProt P06276); test: Activity of BuChE in 10% human plasma; format: cell-free; design: Vmax(app): unit not given here
Procedure, shortened: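 Citrated human venous blood was centrifuged, and the pooled plasma or serum was diluted with phosphate buffer pH 7.4. Whole blood was used undiluted. Ester substrate at 5 × 10^-5 M was added from acetonitrile and incubated at 37 °C. Timed aliquots were quenched in ZnSO4 in MeCN/H2O and analysed by HPLC at 230 nm. Apparent KM and Vmax were fitted to the integrated Michaelis-Menten equation. Triplicate.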

[2] = system: Platelet; test: Inhibition of arachidonic acid-induced platelet aggregation in whole blood; format: functional, tissue-based
Procedure, shortened: (§1)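 Citrated human whole blood (500 µL) diluted with 500 µL saline, equilibrated 10 min at 37 °C, then pre-incubated 10 min with stirring with test compound added in DMSO (10 µL). Aggregation triggered by arachidonic acid (0.5 mM); impedance read over 6 min. Inhibition tested over 5-100 µM; fit by nonlinear regression.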

[3] = system: Plasma; test: Stability in 30% human plasma assessed as aspirin yield at pH 7.4 in presence of 100 uM AChE inhibitor BW284c51; format: ADME, cell-free
Procedure, shortened: (§2)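 Pooled citrated human plasma was diluted to 30% with phosphate buffer pH 7.4. Inhibitor was preincubated for 5 min before adding ester (5 × 10^-5 M) at 37 °C. Lines 15-16 used plasma from a donor with dibucaine-resistant BuChE. Timed aliquots were quenched with ZnSO4 in MeCN/H2O, and parent and aspirin were measured by HPLC at 230 nm. kobs came from exponential decay. Three determinations, mean ± SD.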

[4] = system: Plasma; test: Stability in 30% human plasma assessed as aspirin yield at pH 7.4 in presence of 20 uM BuChE subtype inhibitor dibucaine; format: ADME, cell-free; procedure, shortened: as §2
[5] = Stability in 30% human plasma assessed as half life of hydrolysis at pH 7.4 in presence of 20 uM dubucaine-insensitive BuChE subtype inhibitor dibucaine; format: ADME, cell-free; details: pH 7.4, with dibucaine; procedure, shortened: as §2
[6] = Stability in 30% human plasma assessed as half life of hydrolysis at pH 7.4 in presence of 20 uM BuChE subtype inhibitor dibucaine; format: ADME, cell-free; details: pH 7.4, with dibucaine (BuChE subtype inhibitor); procedure, shortened: as §2
[7] = Stability in 10% rat plasma assessed as half life of hydrolysis at pH 7.4; format: ADME, cell-free
[8] = (§3) Stability in 50% human plasma assessed as half life of hydrolysis at pH 7.4; format: ADME, cell-free; details: 50% human plasma
Procedure, shortened: (§4)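 Ester at 5 × 10^-5 M, added from acetonitrile, was incubated at 37 °C in pooled citrated human plasma diluted to 50% with phosphate buffer pH 7.4. Aliquots were deproteinised with ZnSO4 in MeCN/H2O and the remaining ester was quantified by HPLC at 230 nm. The rate constant came from an exponential decay fit. Triplicate.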

[9] = system: Plasma; test: Stability in 50% human plasma assessed as aspirin yield at pH 7.4; format: ADME, cell-free
Procedure, shortened: (§5)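 Pooled plasma or serum from centrifuged citrated human venous blood, diluted with pH 7.4 phosphate buffer (whole blood undiluted), preheated to 37 ± 0.5 °C. Ester added from acetonitrile at 5 × 10^-5 M. Aliquots were quenched in 2% ZnSO4 in MeCN/H2O (1:1), centrifuged, and analysed by gradient C18 HPLC (230 nm) until the parent was consumed. Fit to first-order decay; triplicate.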

[10] = Stability in 30% human plasma assessed as half life of hydrolysis at pH 7.4 in presence of 0.1 uM AChE inhibitor BW284c51; format: ADME, cell-free; details: pH 7.4, with BW284c51 (AChE inhibitor); procedure, shortened: as §2
[11] = Stability in 30% human plasma assessed as half life of hydrolysis at pH 7.4 in presence of 10 uM carboxylesterase inhibitor BNPP; format: ADME, cell-free; details: pH 7.4, with BNPP (carboxylesterase inhibitor); procedure, shortened: as §2
[12] = Stability in 30% human plasma assessed as half life of hydrolysis at pH 7.4 in presence of 100 uM AChE inhibitor BW284c51; format: ADME, cell-free; details: pH 7.4, with BW284c51 (AChE inhibitor); procedure, shortened: as §2
[13] = Stability in 30% human plasma assessed as half life of hydrolysis at pH 7.4 in presence of 2 mM arylesterase inhibitor EDTA; format: ADME, cell-free; details: pH 7.4, with EDTA (arylesterase inhibitor); procedure, shortened: as §2
[14] = Stability in 50% human serum assessed as half life of hydrolysis at pH 7.4; format: ADME, cell-free; procedure, shortened: as §5
[15] = Stability in 30% human plasma assessed as half life of hydrolysis at pH 7.4 in presence of 20 uM cholinesterase inhibitor eserine; format: ADME, cell-free; details: pH 7.4, with eserine (cholinesterase inhibitor); procedure, shortened: as §2
[16] = Stability in whole blood assessed as half life of hydrolysis at pH 7.4; format: ADME, tissue-based; procedure, shortened: as §5
[17] = biological target: Butyrylcholinesterase (Rattus norvegicus) (UniProt Q9JKC1); test: Activity of BuChE in 10% rat plasma
[18] = system: Plasma; test: Stability in 30% plasma from patient with dubucaine-insensitive BuChE assessed as aspirin yield at pH 7.4 in presence of 20 uM BuChE inhibitor dibucaine; format: ADME, cell-free; details: human; procedure, shortened: as §2
[19] = Stability in 30% human plasma assessed as half life of hydrolysis at pH 7.4 in presence of 10 uM BuChE inhibitor iso-OMPA; format: ADME, cell-free; details: pH 7.4, with iso-OMPA (BuChE inhibitor); procedure, shortened: as §2
[20] = system: Serum; test: Stability in 50% human serum assessed as aspirin yield at pH 7.4; format: ADME, cell-free; procedure, shortened: as §5
[21] = system: Plasma; test: Stability in 30% human plasma assessed as aspirin yield at pH 7.4 in presence of 10 uM carboxylesterase inhibitor BNPP; format: ADME, cell-free
Procedure, shortened: (§6)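 Diluted human plasma (30%, pH 7.4, 37 °C) pre-incubated 5 min with inhibitor (EDTA 2 mM or BNPP 10 µM) before ester addition at 5 × 10^-5 M from acetonitrile. ZnSO4/MeCN quench, then HPLC of ester and aspirin. First-order fit; three determinations.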

[22] = system: Plasma; test: Stability in 10% human plasma assessed as aspirin yield at pH 7.4; format: ADME, cell-free; procedure, shortened: as §5
[23] = system: Plasma; test: Stability in 30% human plasma assessed as aspirin yield at pH 7.4 in presence of 2 mM arylesterase inhibitor EDTA; format: ADME, cell-free; procedure, shortened: as §6
[24] = Stability in whole blood assessed as aspirin yield at pH 7.4; format: ADME, tissue-based; procedure, shortened: as §5
[25] = Stability in 10% human plasma assessed as half life of hydrolysis at pH 7.4; format: ADME, cell-free; procedure, shortened: as §5
[26] = system: Platelet; test: Inhibition of arachidonic acid-induced platelet aggregation in whole blood at 100 uM; format: functional; procedure, shortened: as §1
[27] = system: Plasma; test: as §3; format: ADME, cell-free; details: plasma; procedure, shortened: as §4
[28] = Stability in 30% human plasma assessed as half life of hydrolysis at pH 7.4; format: ADME, cell-free; procedure, shortened: as §5
[29] = system: Plasma; test: Stability in 30% human plasma assessed as aspirin yield at pH 7.4; format: ADME, cell-free; procedure, shortened: as §5

Chain of Cholinesterase (Homo sapiens) (P06276 whole entry): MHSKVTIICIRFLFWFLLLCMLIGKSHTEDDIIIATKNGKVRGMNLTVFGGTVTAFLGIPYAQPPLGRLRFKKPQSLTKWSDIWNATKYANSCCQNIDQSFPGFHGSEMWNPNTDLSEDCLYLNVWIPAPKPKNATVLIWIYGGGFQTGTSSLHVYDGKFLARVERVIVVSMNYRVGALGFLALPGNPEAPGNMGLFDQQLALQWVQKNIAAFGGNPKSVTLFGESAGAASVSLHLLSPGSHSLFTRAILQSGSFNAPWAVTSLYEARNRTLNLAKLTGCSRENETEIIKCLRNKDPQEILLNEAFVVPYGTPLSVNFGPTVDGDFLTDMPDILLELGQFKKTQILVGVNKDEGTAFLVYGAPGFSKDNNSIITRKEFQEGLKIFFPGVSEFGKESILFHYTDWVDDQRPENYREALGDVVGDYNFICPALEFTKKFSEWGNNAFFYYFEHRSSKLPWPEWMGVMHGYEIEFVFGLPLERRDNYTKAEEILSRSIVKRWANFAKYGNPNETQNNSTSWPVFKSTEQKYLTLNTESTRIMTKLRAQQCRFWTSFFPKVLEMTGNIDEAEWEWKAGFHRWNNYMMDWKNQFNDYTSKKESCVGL
Chain of Butyrylcholinesterase (Rattus norvegicus) (Q9JKC1 as listed by the source): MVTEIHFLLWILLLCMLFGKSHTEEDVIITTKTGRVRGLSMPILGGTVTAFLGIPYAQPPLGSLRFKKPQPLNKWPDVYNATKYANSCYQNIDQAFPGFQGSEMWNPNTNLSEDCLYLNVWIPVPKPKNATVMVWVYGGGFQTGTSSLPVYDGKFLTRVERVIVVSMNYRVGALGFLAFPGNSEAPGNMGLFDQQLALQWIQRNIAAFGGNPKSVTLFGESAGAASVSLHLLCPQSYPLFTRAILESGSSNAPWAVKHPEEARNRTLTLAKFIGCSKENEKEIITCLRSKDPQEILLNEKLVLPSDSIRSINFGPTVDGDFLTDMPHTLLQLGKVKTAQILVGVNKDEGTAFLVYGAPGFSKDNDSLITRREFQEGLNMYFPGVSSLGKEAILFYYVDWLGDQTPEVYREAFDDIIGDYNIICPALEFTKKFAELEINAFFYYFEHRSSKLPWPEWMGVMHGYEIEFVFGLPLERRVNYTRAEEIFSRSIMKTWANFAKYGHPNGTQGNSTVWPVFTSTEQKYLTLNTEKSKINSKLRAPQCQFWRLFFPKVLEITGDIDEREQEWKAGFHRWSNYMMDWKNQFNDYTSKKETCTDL

Question: For `CC(=O)Oc1ccccc1C(=O)O` [ASPIRIN], which T1/2 [1] is on record?
Answer: 2 h

Question: And the IC50 [2]?
Answer: 25.5 µM

Question: For `CC(=O)Oc1ccccc1C(=O)O[C@H]1CO[C@H]2[C@@H]1OC[C@H]2OC(=O)c1ccccc1O`, which Activity [3] is on record?
Answer: 30%

Question: What about the Activity [4] of the same molecule?
Answer: 6%

Question: And the half-life [5]?
Answer: 2 min

Question: What about the half-life [6] of the same molecule?
Answer: 4.6 min

Question: What about the half-life [7] of the same molecule?
Answer: 0.47 min

Question: What about the Vmax(app) [1] of the same molecule?
Answer: 0.17

Question: And the half-life [8]?
Answer: 0.49 min

Question: What about the Activity [9] of the same molecule?
Answer: 81%

Question: What about the half-life [10] of the same molecule?
Answer: 1.1 min

Question: What about the half-life [11] of the same molecule?
Answer: 0.95 min

Question: What about the half-life [12] of the same molecule?
Answer: 3.9 min

Question: And the half-life [13]?
Answer: 1.41 min

Question: What about the half-life [14] of the same molecule?
Answer: 0.56 min

Question: What about the half-life [15] of the same molecule?
Answer: 5.8 min

Question: What about the IC50 [2] of the same molecule?
Answer: 17.3 µM

Question: What about the half-life [16] of the same molecule?
Answer: 0.96 min

Question: What about the Vmax(app) [17] of the same molecule?
Answer: 1.75 M/min

Question: And the Activity [18]?
Answer: 69%

Question: What about the half-life [19] of the same molecule?
Answer: 7.04 min

Question: And the Activity [20]?
Answer: 73%

Question: What about the Activity [21] of the same molecule?
Answer: 84%

Question: And the Activity [22]?
Answer: 74%

Question: And the Activity [23]?
Answer: 85%

Question: What about the Activity [24] of the same molecule?
Answer: 72%

Question: What about the half-life [25] of the same molecule?
Answer: 4.9 min

Question: With `CC(=O)Oc1ccccc1C(=O)O[C@@H]1CO[C@H]2[C@@H]1OC[C@@H]2OC(=O)c1ccccc1O` as the molecule, how does the Vmax(app) [1] read?
Answer: 0.23

Question: And the half-life [25]?
Answer: 4.21 min

Question: Which inhibition at 100 µM [26] does the source give for `CC(=O)Oc1ccccc1C(=O)O[C@H]1CO[C@H]2[C@@H]1OC[C@H]2O` here?
Answer: < 30%

Question: And the Vmax(app) [1]?
Answer: 0.22

Question: And the Activity [22]?
Answer: 3%

Question: And the half-life [25]?
Answer: 3.25 min

Question: For `CC(=O)Oc1ccccc1C(=O)O[C@@H]1CO[C@H]2[C@@H]1OC[C@@H]2O`, which Vmax(app) [1] is on record?
Answer: 0.25

Question: And the half-life [25]?
Answer: 4.73 min

Question: For `CC(=O)Oc1ccccc1C(=O)Oc1ccccc1`, which T1/2 [1] is on record?
Answer: 0.0217 h

Question: Which Vmax(app) [1] does the source give for `CC(=O)Oc1ccccc1C(=O)O[C@H]1CO[C@H]2[C@@H]1OC[C@H]2OC(=O)c1ccccc1OC(C)=O` here?
Answer: 0.3

Question: And the t1/2 [27]?
Answer: 0.57 min

Question: And the half-life [28]?
Answer: 1.17 min

Question: And the IC50 [2]?
Answer: 34.1 µM

Question: And the Activity [29]?
Answer: 61%

Question: What about the Activity [22] of the same molecule?
Answer: 51%

Question: What about the half-life [25] of the same molecule?
Answer: 3.35 min
